A short description of assay [1]: Cytotoxicity against HMEC1 assessed as inhibition of cell proliferation after 72 hrs by MTT assay. Particulars: Homo sapiens, HMEC-1, 72 h. The method, boiled down:
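HMEC-1 cells grown in MCDB 131 with 10% fetal calf serum, 10 ng/mL EGF, hydrocortisone, 2 mM glutamine and 20 mM Hepes. Serial compound dilutions, 72 h at 37 °C in 5% CO2, then MTT for 3 h. Formazan dissolved in SDS/DMF lysing buffer (pH 4.7), read at 550 nm (ref 650 nm). IC50 from triplicates, at least three runs.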

The subject of assay [2] is Plasmodium falciparum. As to the kind of experiment: Antiplasmodial activity against chloroquine-resistant Plasmodium falciparum W2 assessed as inhibition of parasite growth after 72 hrs by parasite lactate dehydrogenase assay. Particulars: W2, 72 h. The format is functional, organism-based. The procedure, abridged: (§1)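 Asynchronous P. falciparum cultures (parasitaemia 1–1.5%, 1% final haematocrit, human type A-positive erythrocytes) in RPMI 1640 with 1% AlbuMaxII, 0.01% hypoxanthine, 20 mM Hepes and 2 mM glutamine. Cultures were exposed to serial dilutions (10 mg/mL stocks in water or DMSO) for 72 h at 37 °C under 1% O2/5% CO2/94% N2. Growth was read as pLDH activity (OD650), and IC50 is the mean ± SD of ≥3 independent experiments in duplicate.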

Assay [3] deals with Plasmodium falciparum. The assay can be described thus: Antiplasmodial activity against chloroquine-sensitive Plasmodium falciparum D10 assessed as inhibition of parasite growth after 72 hrs by parasite lactate dehydrogenase assay. The format is functional, organism-based. Particulars: D10, 72 h. The method, boiled down: as §1
In assay [4] the test system is Plasmodium falciparum. As to the kind of experiment: Resistance index, ratio of IC50 for chloroquine-resistant Plasmodium falciparum W2 to IC50 for chloroquine-sensitive Plasmodium falciparum D10. It is filed as functional. The method, boiled down: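 Resistance index is the IC50 against W2 divided by the IC50 against D10. Each IC50 came from a 72 h pLDH growth assay (OD650) on asynchronous cultures at 1% haematocrit and 37 °C, with ≥3 independent experiments in duplicate.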

A short description of assay [5]: Selectivity index, ratio of IC50 for HMEC1 to IC50 for chloroquine-resistant Plasmodium falciparum W2. The method, boiled down:
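Selectivity index is the IC50 on HMEC-1 divided by the IC50 on W2. HMEC-1 cells were grown in MCDB 131 with 10% FCS, EGF, hydrocortisone and Hepes, then given serial dilutions for 72 h at 37 °C in 5% CO2. MTT was added for 3 h, formazan was dissolved in SDS/DMF lysis buffer at pH 4.7, and absorbance was read at 550/650 nm. Each test was run in triplicate at least three times.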

A short description of assay [6]: Selectivity index, ratio of IC50 for HMEC1 to IC50 for chloroquine-sensitive Plasmodium falciparum D10. The procedure, abridged:
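Ratio of HMEC-1 IC50 (72 h MTT) to D10 IC50. […] Serial dilutions (final DMSO ≤1%), 72 h at 37 °C under 1% O2/5% CO2/94% N2. Growth read as pLDH activity (OD650). Mean of ≥3 experiments in duplicate.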

pIC50: −log10 of the molar value.

For the compound `C/C=C/C=C/C=C/C[N+](C)(CCCCCCCCCCCCCCCC)Cc1ccccc1` (centres undefined), the pIC50 (commonly the IC50 on a negative log10 scale, so that one unit is a factor of ten) was 5.22 in assay [1], less than 5.06 in assay [2] and less than 5.06 in assay [3].

In the case of `C/C=C/C=C/C=C/C[N+](C)(CCCCCCCCCCCCCCCCCC)Cc1ccccc1.[I-]` (centres undefined), the “Ratio IC50” value stood at 1.3 in assay [4], 11 in assay [5] and 15 in assay [6]. In addition, the pIC50 in assay [1] is 5.15; in assay [2], 6.21; in assay [3] it was 6.35.

For the compound `C/C=C/C=C/C=C/C[N+](C)(CCCCCCCCCCCC)Cc1ccccc1.[I-]` (centres undefined), the entries for the “Ratio IC50” value in assay [4], in assay [5] and in assay [6] were 1.2, 18 and 23, respectively. The pIC50 in assay [1] was 5.23; in assay [2] it was 6.48; in assay [3], 6.60.

As for `CCN(CC)CCCC(C)Nc1ccnc2cc(Cl)ccc12` (centres undefined) [CHLOROQUINE], the pIC50 in assay [1] was less than 4.70.

Regarding `C/C=C/C=C/C=C/C[N+](C)(C)CCCCCCCCCCCCCC.[I-]`, the “Ratio IC50” value in assay [4] turned out to be 2.5; in assay [5] it was 14; in assay [6], 36. Also, the pIC50 in assay [1] was 5.10; in assay [2], 6.28; in assay [3], 6.68.

Consider `C/C=C/C=C/C=C/C[N+](C)(CCCCCCCCCCCCCC)Cc1ccccc1.[I-]` (centres undefined), for which the “Ratio IC50” value stood at 1.4 in assay [4], 75 in assay [5] and 102 in assay [6]. Also, the values for the pIC50 in assay [1], in assay [2] and in assay [3] were 4.64, 6.51 and 6.66, respectively.

Regarding `C/C=C/C=C/C=C/C[N+](C)(C)CCCCCCCCCCCCCCCC.[I-]`, the “Ratio IC50” value in assay [4] was determined as 1.5; in assay [5], 7; in assay [6], 11. Besides, the pIC50 in assay [1] was 5.15; in assay [2] it was 6.02; in assay [3], 6.21.

For `CCCCCCCCCCCC[N+](C)(C)CCCCCCCC.[Br-]`, the “Ratio IC50” value in assay [4] was 2.5; in assay [5], 18; in assay [6], 44. Besides, the pIC50 was 5.06 in assay [1], 6.32 in assay [2] and 6.72 in assay [3].

As for `C/C=C/C=C/C=C/C[N+](C)(CCCCCCCCCCCCC)Cc1ccccc1.[I-]` (centres undefined), the “Ratio IC50” value stood at 0.6 in assay [4], 41 in assay [5] and 24 in assay [6]. For the same compound, the pIC50 in assay [1] was 4.67; in assay [2], 6.28; in assay [3] it was 6.06.

Consider `C/C=C/C=C/C=C/C[N+](C)(C)CCCCCCCCCCCCCCCCCC.[I-]`, for which the entries for the “Ratio IC50” value in assay [4], in assay [5] and in assay [6] were 1.3, 10 and 14, respectively. Moreover, the pIC50 in assay [1] is 4.78; in assay [2] it was 5.82; in assay [3], 5.94.

Consider `C/C=C/C=C/C=C/C[N+](C)(C)CCCCCCCCCCCC.[I-]`, for which, in assay [4], the “Ratio IC50” value was 1.1. The pIC50 is less than 4.70 in assay [1], 5.33 in assay [2] and 5.37 in assay [3].

As to `C/C=C/C=C/C=C/C[N+](C)(C)CCCCCCCCCCCCC.[I-]`, the “Ratio IC50” value in assay [4] was determined as 1.7; in assay [5], 8; in assay [6], 15. The pIC50 is 5.25 in assay [1], 6.20 in assay [2] and 6.44 in assay [3].

On to `C/C=C/C=C/C=C/C(=O)O`, for which the pIC50 in assay [2] and in assay [3] was less than 4.55 throughout.
